Results taken from ChEMBL document CHEMBL2029242 (J Med Chem, 2012).

Tests used:
A-375 = assay: Cytotoxicity against human A375 cells expressing BRAF V600E mutant after 72 hrs by cell titer blue assay; assay type: functional, cell-based; conditions: A-375, 72 h
Procedure, shortened: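 Cells were grown in ATCC-recommended media and kept overnight in 0.5% serum. They were then exposed to compound for 72 h, and Cell Titer Blue was added for 3 h. EC50 came from fluorometric concentration−response curves, run in duplicate and repeated at least once.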

[1] = target: T1, Serine/threonine-protein kinase B-raf (Homo sapiens, UniProt P15056, V600E)
[2] = target: T1, Serine/threonine-protein kinase B-raf; remark: listed apart in the source
[3] = Clearance in Sprague-Dawley rat at 1 mg/kg, iv and 10 mg/kg, po; assay type: ADME, organism-based; conditions: in vivo
Procedure, shortened: (§1)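 Single-dose PK. Rats: male Sprague−Dawley, jugular-catheterized, 1 mg/kg iv in 3:1 PEG400/water (n = 2) and 10 mg/kg po in Pharmatek #6 (n = 3). Female athymic nude mice: 100 mg/kg po in Pharmatek #6 (n = 3). Beagle dogs and male cynomolgus monkeys (n = 3): crossover, 1 mg/kg iv and 10 mg/kg po in 22% HPβCD, overnight fast. Plasma LC-MS/MS to 24 h; noncompartmental parameters, mean ± SD.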

[4] = Volume of distribution in Sprague-Dawley rat at 1 mg/kg, iv and 10 mg/kg, po; assay type: ADME, organism-based; conditions: in vivo
Procedure, shortened: (§2)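 Male Sprague-Dawley rats (250–350 g, jugular-catheterized) received a single dose either iv at 1 mg/kg in 3:1 PEG400/water (n = 2) or po at 10 mg/kg in Pharmatek #6 (n = 3). Plasma was sampled at 5 min (iv only), 15 and 30 min, and 1, 2, 4, 6 and 24 h. Samples were analyzed by LC-MS/MS after acetonitrile precipitation. Parameters came from noncompartmental linear-trapezoidal analysis of individual animals.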

[5] = Terminal half life in Sprague-Dawley rat at 1 mg/kg, iv and 10 mg/kg, po; assay type: ADME, organism-based; conditions: in vivo, read-out: beta t1/2 (converted); procedure, shortened: as §2
[6] = AUC (infinity) in Sprague-Dawley rat at 10 mg/kg, po; assay type: ADME, organism-based; set-up: time infinity, dose 10 mg/kg, route oral; conditions: plasma; procedure, shortened: as §1
[7] = Cmax in Sprague-Dawley rat at 10 mg/kg, po; assay type: ADME, organism-based; set-up: dose 10 mg/kg, route oral; conditions: in vivo; procedure, shortened: as §1
[8] = Tmax in Sprague-Dawley rat at 10 mg/kg, po; assay type: ADME, organism-based; set-up: dose 10 mg/kg, route oral; conditions: in vivo; procedure, shortened: as §2
[9] = Oral bioavailability in Sprague-Dawley rat at 10 mg/kg; assay type: ADME, organism-based; conditions: in vivo; procedure, shortened: as §2
[10] = Stability in rat liver microsomes assessed as compound remaining at 1 uM after 60 mins; assay type: ADME, Microsome; conditions: read-out: Stability
Procedure, shortened: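 Pooled liver microsomes (0.5 mg/mL) were premixed with 0.1 M phosphate buffer pH 7.4, 6.5 mM MgCl2 and test compound (1 μM final, 0.2% DMSO). NADPH (1 mM) started the reaction at 37 °C, in duplicate. Minus-NADPH and testosterone controls were included. Aliquots were taken at 0, 5, 15, 30 and 60 min and quenched in acetonitrile containing internal standard.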

T1 sequence (P15056 2-766 V600E limits assumed): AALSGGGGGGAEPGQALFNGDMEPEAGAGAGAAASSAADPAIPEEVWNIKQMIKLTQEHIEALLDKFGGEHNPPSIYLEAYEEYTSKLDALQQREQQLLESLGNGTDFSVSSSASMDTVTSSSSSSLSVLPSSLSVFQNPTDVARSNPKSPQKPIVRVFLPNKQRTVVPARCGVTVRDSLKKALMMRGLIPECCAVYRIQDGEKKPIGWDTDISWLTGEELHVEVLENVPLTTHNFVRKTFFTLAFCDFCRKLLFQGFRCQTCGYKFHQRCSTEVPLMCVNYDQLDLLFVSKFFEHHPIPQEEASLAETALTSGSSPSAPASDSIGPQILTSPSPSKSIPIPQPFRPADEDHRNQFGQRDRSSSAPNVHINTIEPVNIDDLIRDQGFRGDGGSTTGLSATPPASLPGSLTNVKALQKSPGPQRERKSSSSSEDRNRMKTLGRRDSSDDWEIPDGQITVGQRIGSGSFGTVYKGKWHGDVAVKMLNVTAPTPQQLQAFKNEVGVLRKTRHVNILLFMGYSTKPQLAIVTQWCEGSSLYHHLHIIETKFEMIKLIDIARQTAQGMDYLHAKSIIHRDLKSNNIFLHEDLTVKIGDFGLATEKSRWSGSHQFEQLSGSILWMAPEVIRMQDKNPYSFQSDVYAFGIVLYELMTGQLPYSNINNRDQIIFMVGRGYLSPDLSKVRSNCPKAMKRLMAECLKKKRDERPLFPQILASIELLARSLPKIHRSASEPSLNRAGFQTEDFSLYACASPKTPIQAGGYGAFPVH

COc1cc2ncnc(Oc3cccc(NC(=O)Nc4cc(C(C)(C)CO)on4)c3)c2cc1OC
IC50 (A-375): > 15000 nM | Kd [1]: 49 nM | IC50 [2]: 649 nM

COc1cc2ncnc(Oc3cccc(NC(=O)Nc4cc(C5CCCC5)no4)c3)c2cc1OC
IC50 (A-375): 4380 nM | Kd [1]: 122 nM | IC50 [2]: 1130 nM

COCC(C)(C)c1cc(NC(=O)Nc2cccc(Oc3ncnc4cc(OC)c(OC)cc34)c2)no1
IC50 (A-375): 1550 nM | Kd [1]: 151 nM | IC50 [2]: 324 nM

COc1cc2ncnc(Oc3cccc(NC(=O)Nc4cc(C(C)(C)C)nn4-c4ccccc4)c3)c2cc1OC
clearance [3]: 3.1 mL/min/kg | Vd [4]: 0.3 L/kg | half-life [5]: 4.2 h | AUC(0-inf) [6]: 25.9 µM·h | Cmax [7]: 6.7 µM | Tmax [8]: 1.3 h | bioavailability [9]: 33% | Kd [1]: 295 nM | IC50 [2]: 21 nM

COc1cc2ncnc(Oc3cccc(NC(=O)Nc4cc(C(C)(C)C)on4)c3)c2cc1OC
IC50 (A-375): 328 nM | clearance [3]: 7.3 mL/min/kg | Vd [4]: 0.5 L/kg | half-life [5]: 19.2 h | AUC(0-inf) [6]: 17 µM·h | Cmax [7]: 11 µM | Tmax [8]: 0.8 h | bioavailability [9]: 49% | remaining at 1 h, 1 µM [10]: 46%

COc1cc2ncnc(Oc3cccc(NC(=O)Nc4cc(C5(C(F)(F)F)CC5)on4)c3)c2cc1OC
IC50 (A-375): 117 nM | Kd [1]: 27 nM | IC50 [2]: 183 nM

COc1cc2ncnc(Oc3cccc(NC(=O)Nc4cc(C(C)(C)C)no4)c3)c2cc1OC
clearance [3]: 9.8 mL/min/kg | Vd [4]: 1 L/kg | half-life [5]: 8.2 h | AUC(0-inf) [6]: 1.9 µM·h | Cmax [7]: 0.7 µM | Tmax [8]: 0.8 h | bioavailability [9]: 6% | remaining at 1 h, 1 µM [10]: 51%

COc1cc2ncnc(Oc3cccc(NC(=O)Nc4cc(C(C)C)on4)c3)c2cc1OC
IC50 (A-375): 527 nM | Kd [1]: 19 nM | IC50 [2]: 355 nM

COc1cc2ncnc(Oc3cccc(NC(=O)Nc4cc(C(C)(CF)CF)no4)c3)c2cc1OC
IC50 (A-375): 1980 nM | Kd [1]: 132 nM | IC50 [2]: 339 nM

COc1cc2ncnc(Oc3cccc(NC(=O)Nc4cc(C(C)(C)C)nn4Cc4ccccc4)c3)c2cc1OC
IC50 (A-375): 1870 nM | Kd [1]: 175 nM | IC50 [2]: 480 nM

COc1cc2ncnc(Sc3cccc(NC(=O)Nc4cc(C(C)(C)F)no4)c3)c2cc1OC
IC50 (A-375): 1470 nM | Kd [1]: 39 nM | IC50 [2]: 84 nM

COc1cc2ncnc(Oc3cccc(NC(=O)Nc4cc(C)on4)c3)c2cc1OC
IC50 (A-375): > 15000 nM | Kd [1]: 678 nM | IC50 [2]: > 15000 nM

COc1cc2ncnc(Oc3cccc(NC(=O)Nc4cc(C(C)(C)C)nn4C)c3)c2cc1OC
IC50 (A-375): 4270 nM | Kd [1]: 87 nM | IC50 [2]: 336 nM

COc1cc2ncnc(Oc3cccc(NC(=O)Nc4cc(C(C)(CF)CF)on4)c3)c2cc1OC
IC50 (A-375): 145 nM | Kd [1]: 45 nM | IC50 [2]: 109 nM

COc1cc2ncnc(Oc3cccc(NC(=O)Nc4cc(C(C)(C)C)nn4C4CCCCC4)c3)c2cc1OC
IC50 (A-375): > 15000 nM | Kd [1]: 174 nM | IC50 [2]: > 1670 nM

COc1cc2ncnc(Oc3cccc(NC(=O)Nc4cc(C(F)(F)F)no4)c3)c2cc1OC
IC50 (A-375): 5150 nM | Kd [1]: 78 nM | IC50 [2]: 2230 nM

COc1cc2ncnc(Oc3cccc(NC(=O)Nc4cc(C(C)(C)C#N)no4)c3)c2cc1OC
IC50 (A-375): 6160 nM | Kd [1]: 48 nM | IC50 [2]: 332 nM

COc1cc2ncnc(Oc3cccc(NC(=O)Nc4cc(C(C)(F)F)no4)c3)c2cc1OC
IC50 (A-375): 694 nM | Kd [1]: 76 nM | IC50 [2]: 645 nM

COc1cc2ncnc(Oc3cccc(NC(=O)Nc4cnn(C(C)(C)C)c4)c3)c2cc1OC
IC50 (A-375): > 15000 nM | Kd [1]: 75 nM | IC50 [2]: 1130 nM

COc1cc2ncnc(Sc3cccc(NC(=O)Nc4cc(C5(C(F)(F)F)CC5)on4)c3)c2cc1OC
IC50 (A-375): 222 nM | Kd [1]: 31 nM | IC50 [2]: 469 nM

COc1cc2ncnc(Oc3cccc(NC(=O)Nc4cc(C(C)(C)C)nn4CC(C)C)c3)c2cc1OC
IC50 (A-375): 1160 nM | Kd [1]: 101 nM | IC50 [2]: 681 nM

COc1cc2ncnc(Oc3cccc(NC(=O)Nc4cc(C(C)(C)F)on4)c3)c2cc1OC
IC50 (A-375): 493 nM | clearance [3]: 2.9 mL/min/kg | Vd [4]: 0.5 L/kg | half-life [5]: 3.5 h | AUC(0-inf) [6]: 127 µM·h | Cmax [7]: 21.1 µM | Tmax [8]: 2 h | bioavailability [9]: 100% | remaining at 1 h, 1 µM [10]: 92% | Kd [1]: 29 nM | IC50 [2]: 276 nM

COc1cc2ncnc(Oc3cccc(NC(=O)Nc4cc(-c5ccccc5)no4)c3)c2cc1OC
IC50 (A-375): 7070 nM | Kd [1]: 1450 nM | IC50 [2]: > 15000 nM

COc1cc2ncnc(Sc3cccc(NC(=O)Nc4cc(C(C)(C)C(F)(F)F)on4)c3)c2cc1OC
IC50 (A-375): > 15000 nM | Kd [1]: 74 nM | IC50 [2]: 142 nM

COc1cc2ncnc(Oc3cccc(NC(=O)Nc4cc(C(C)(C)C(F)(F)F)nn4-c4ccccc4)c3)c2cc1OC
Kd [1]: 271 nM | IC50 [2]: 62 nM

COc1cc2ncnc(Oc3cccc(NC(=O)Nc4cccc(C(C)(C)C)c4)c3)c2cc1OC
IC50 (A-375): 1770 nM

COc1cc2ncnc(Oc3cccc(NC(=O)Nc4cc(C5CCCC5)on4)c3)c2cc1OC
IC50 (A-375): 488 nM | Kd [1]: 37 nM | IC50 [2]: 134 nM

COc1cc2ncnc(Oc3cccc(NC(=O)Nc4cc(-c5ccccc5)on4)c3)c2cc1OC
IC50 (A-375): > 15000 nM | Kd [1]: 136 nM | IC50 [2]: 956 nM

COc1cc2ncnc(Oc3cccc(NC(=O)Nc4cc(C(C)(C)C(F)(F)F)no4)c3)c2cc1OC
IC50 (A-375): 549 nM | AUC(0-inf) [6]: 40.7 µM·h | Cmax [7]: 4.7 µM | Tmax [8]: 1.7 h | Kd [1]: 66 nM | IC50 [2]: 174 nM

COc1cc2ncnc(Oc3cccc(NC(=O)Nc4cc(C(C)(C)F)no4)c3)c2cc1OC
IC50 (A-375): 125 nM | clearance [3]: 4 mL/min/kg | Vd [4]: 0.6 L/kg | half-life [5]: 4.7 h | AUC(0-inf) [6]: 42 µM·h | Cmax [7]: 7.9 µM | Tmax [8]: 2 h | bioavailability [9]: 48% | remaining at 1 h, 1 µM [10]: 82% | Kd [1]: 44 nM | IC50 [2]: 155 nM

COc1cc2ncnc(Oc3cccc(NC(=O)Nc4cc(C(C)C)no4)c3)c2cc1OC
IC50 (A-375): 2960 nM | Kd [1]: 31 nM | IC50 [2]: 340 nM

COc1cc2ncnc(Sc3cccc(NC(=O)Nc4cc(C(C)(CF)CF)on4)c3)c2cc1OC
IC50 (A-375): 223 nM | Kd [1]: 50 nM | IC50 [2]: 93 nM

COc1cc2ncnc(Oc3cccc(NC(=O)Nc4cc(C5(C(F)(F)F)CCC5)no4)c3)c2cc1OC
IC50 (A-375): 2240 nM | Kd [1]: 129 nM | IC50 [2]: 308 nM

COc1cc2ncnc(Oc3cccc(NC(=O)Nc4ccc(C(C)(C)C)cc4)c3)c2cc1OC
IC50 (A-375): 3490 nM

COc1cc2ncnc(Oc3cccc(NC(=O)Nc4cc(C(C)(C)C)nn4C(C)C)c3)c2cc1OC
IC50 (A-375): 543 nM | Kd [1]: 85 nM | IC50 [2]: 505 nM
